Reference: ChEMBL document CHEMBL1156892, “Synthesis and in vitro evaluation of bisphosphonated glycopeptide prodrugs for the treatment of osteomyelitis” (Bioorg Med Chem Lett, 2010)
Converted amounts (≈) assume the structure as drawn.

Tests used:
Staphylococcus aureus [1] = test: Antibacterial activity against Staphylococcus aureus ATCC 13709 in cation adjusted Mueller-Hinton broth by […] assay in presence of 50% rat serum; assay type: functional
In short: (§1)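 MIC determination against S. aureus ATCC13709. Medium is cation-adjusted Mueller-Hinton broth, alone or supplemented with mouse, human or rat serum as specified per line.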

Oryctolagus cuniculus = species on record: Oryctolagus cuniculus; test: Binding affinity to rabbit bone assessed as drug level bound to bone powder at 0.25 to 4 ug/ml after 24 hrs; assay type: tissue-based; conditions: Bone element
Staphylococcus aureus [2] = test: Antibacterial activity against Staphylococcus aureus ATCC 13709 in cation adjusted Mueller-Hinton broth by […] assay in presence of 50% mouse serum; assay type: functional; in short: as §1
Staphylococcus aureus [3] = test: Antibacterial activity against Staphylococcus aureus ATCC 13709 in cation adjusted Mueller-Hinton broth by […] assay; assay type: functional; in short: as §1
Staphylococcus aureus [4] = test: Antibacterial activity against Staphylococcus aureus ATCC 13709 in cation adjusted Mueller-Hinton broth by […] assay in presence of 50% human serum; assay type: functional; in short: as §1
[5] = Stability in phosphate buffered saline assessed as conversion of drug to oritavancin after 24 hrs; assay type: physicochemical; conditions: buffer, BLD = below limit of detection
In short: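 Prodrugs incubated 24 h in phosphate-buffered saline. Regeneration of parent drug is expressed as % conversion. Parallel incubations were run in 50% rat or human serum diluted in PBS to assess enzymatic cleavage.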

Staphylococcus aureus [6] = test: Antibacterial activity against Staphylococcus aureus ATCC 13709 in cation adjusted Mueller-Hinton broth by […] assay in presence of 50% mouse serum in absence of polysorbate-80; assay type: functional
In short: (§2)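 MIC against S. aureus ATCC13709 in cation-adjusted Mueller-Hinton broth, alone or with mouse, human or rat serum, run without polysorbate-80 in the medium.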

Staphylococcus aureus [7] = test: Antibacterial activity against Staphylococcus aureus ATCC 13709 in cation adjusted Mueller-Hinton broth by […] assay in presence of 50% human serum in absence of polysorbate-80; assay type: functional; in short: as §2
Staphylococcus aureus [8] = test: Antibacterial activity against Staphylococcus aureus ATCC 13709 in cation adjusted Mueller-Hinton broth by […] assay in absence of polysorbate-80; assay type: functional; in short: as §2
Streptococcus pneumoniae = test: Antibacterial activity against Streptococcus pneumoniae ATCC 700902 by agar diffusion assay; assay type: functional
Staphylococcus aureus [9] = test: Antibacterial activity against Staphylococcus aureus ATCC 13709 in cation adjusted Mueller-Hinton broth by […] assay in presence of 50% rat serum in absence of polysorbate-80; assay type: functional; in short: as §2

| Structure (SMILES) | MIC (Staphylococcus aureus [1]) | Activity (Oryctolagus cuniculus) | MIC (Staphylococcus aureus [2]) | MIC (Staphylococcus aureus [3]) | MIC (Staphylococcus aureus [4]) | Activity [5] | MIC (Staphylococcus aureus [6]) | MIC (Staphylococcus aureus [7]) | MIC (Staphylococcus aureus [8]) | MIC (Streptococcus pneumoniae) | MIC (Staphylococcus aureus [9]) |
| --- | --- | --- | --- | --- | --- | --- | --- | --- | --- | --- | --- |
| CC(C)C[C@H](C(=O)N[C@H]1C(=O)N[C@@H](CC(N)=O)C(=O)N[C@H]2C(=O)N[C@H]3C(=O)N[C@H](C(=O)N[C@H](C(=O)O)c4cc(O)cc(O)c4-c4cc3ccc4O)[C@H](O[C@H]3C[C@](C)(N)[C@@H](O)[C@H](C)O3)c3cc(Cl)c(c(Cl)c3)Oc3cc2cc(c3O[C@H]2O[C@@H](CO)[C@@H](O)[C@H](O)[C@H]2O[C@@H]2C[C@@](C)(NCc3ccc(-c4ccc(Cl)cc4)cc3)[C@@H](O)[C@@H](C)O2)Oc2ccc(cc2Cl)[C@H]1O)N(C)C(=O)OCOC(=O)CCCC(P(=O)(O)O)P(=O)(O)O | 32 µg/mL | 99.9% | 32 µg/mL | 32 µg/mL (≈ 14.9 µM) | > 32 µg/mL | BLD |  |  |  |  |  |
| CN[C@H](CC(C)C)C(=O)N[C@H]1C(=O)N[C@@H](CC(N)=O)C(=O)N[C@H]2C(=O)N[C@H]3C(=O)N[C@H](C(=O)N[C@H](C(=O)O)c4cc(O)cc(O)c4-c4cc3ccc4O)[C@H](O[C@H]3C[C@](C)(N)[C@@H](O)[C@H](C)O3)c3ccc(c(Cl)c3)Oc3cc2cc(c3O[C@@H]2O[C@H](CO)[C@@H](O)[C@H](O)[C@H]2O[C@H]2C[C@](C)(NCc3ccc(-c4ccc(Cl)cc4)cc3)[C@@H](O)[C@H](C)O2)Oc2ccc(cc2Cl)[C@H]1O [ORITAVANCIN] |  |  |  |  |  |  | 2 µg/mL | 1 µg/mL | 0.5 µg/mL (≈ 0.279 µM) | 0.001 µg/mL (≈ 0.000558 µM) | 0.25 µg/mL |
| CN[C@H](CC(C)C)C(=O)N[C@H]1C(=O)N[C@@H](CC(N)=O)C(=O)N[C@H]2C(=O)N[C@H]3C(=O)N[C@H](C(=O)N[C@H](C(=O)OCC(=O)NC(P(=O)(O)O)P(=O)(O)O)c4cc(O)cc(O)c4-c4cc3ccc4O)[C@H](O[C@H]3C[C@](C)(N)[C@@H](O)[C@H](C)O3)c3cc(Cl)c(c(Cl)c3)Oc3cc2cc(c3O[C@H]2O[C@@H](CO)[C@@H](O)[C@H](O)[C@H]2O[C@@H]2C[C@@](C)(NCc3ccc(-c4ccc(Cl)cc4)cc3)[C@@H](O)[C@@H](C)O2)Oc2ccc(cc2Cl)[C@H]1O | 2 µg/mL | 97.6% | 2 µg/mL | 16 µg/mL (≈ 7.77 µM) | 32 µg/mL |  |  |  |  |  |  |
| CC(C)C[C@H](C(=O)N[C@H]1C(=O)N[C@@H](CC(N)=O)C(=O)N[C@H]2C(=O)N[C@H]3C(=O)N[C@H](C(=O)N[C@H](C(=O)O)c4cc(O)cc(O)c4-c4cc3ccc4O)[C@H](O[C@H]3C[C@](C)(N)[C@@H](O)[C@H](C)O3)c3cc(Cl)c(c(Cl)c3)Oc3cc2cc(c3O[C@H]2O[C@@H](CO)[C@@H](O)[C@H](O)[C@H]2O[C@@H]2C[C@@](C)(NCc3ccc(-c4ccc(Cl)cc4)cc3)[C@@H](O)[C@@H](C)O2)Oc2ccc(cc2Cl)[C@H]1O)N(C)C(=O)CC(P(=O)(O)O)P(=O)(O)O | 4 µg/mL | 99.9% | 4 µg/mL | 32 µg/mL (≈ 15.7 µM) | 32 µg/mL |  |  |  |  |  |  |
| CC(C)C[C@H](C(=O)N[C@H]1C(=O)N[C@@H](CC(N)=O)C(=O)N[C@H]2C(=O)N[C@H]3C(=O)N[C@H](C(=O)N[C@H](C(=O)O)c4cc(O)cc(O)c4-c4cc3ccc4O)[C@H](O[C@H]3C[C@](C)(N)[C@@H](O)[C@H](C)O3)c3cc(Cl)c(c(Cl)c3)Oc3cc2cc(c3O[C@H]2O[C@@H](CO)[C@@H](O)[C@H](O)[C@H]2O[C@@H]2C[C@@](C)(NCc3ccc(-c4ccc(Cl)cc4)cc3)[C@@H](O)[C@@H](C)O2)Oc2ccc(cc2Cl)[C@H]1O)N(C)C(=O)CCC(P(=O)(O)O)P(=O)(O)O | > 32 µg/mL | 99.8% | > 32 µg/mL | > 32 µg/mL | > 32 µg/mL |  |  |  |  |  |  |
| CN[C@H](CC(C)C)C(=O)N[C@H]1C(=O)N[C@@H](CC(N)=O)C(=O)N[C@H]2C(=O)N[C@H]3C(=O)N[C@H](C(=O)N[C@H](C(=O)OCC(=O)Nc4ccc(CC(P(=O)(O)O)P(=O)(O)O)cc4)c4cc(O)cc(O)c4-c4cc3ccc4O)[C@H](O[C@H]3C[C@](C)(N)[C@@H](O)[C@H](C)O3)c3cc(Cl)c(c(Cl)c3)Oc3cc2cc(c3O[C@H]2O[C@@H](CO)[C@@H](O)[C@H](O)[C@H]2O[C@@H]2C[C@@](C)(NCc3ccc(-c4ccc(Cl)cc4)cc3)[C@@H](O)[C@@H](C)O2)Oc2ccc(cc2Cl)[C@H]1O | 8 µg/mL |  | 8 µg/mL | > 32 µg/mL | > 32 µg/mL |  |  |  |  |  |  |
| CN[C@H](CC(C)C)C(=O)N[C@H]1C(=O)N[C@@H](CC(N)=O)C(=O)N[C@H]2C(=O)N[C@H]3C(=O)N[C@H](C(=O)N[C@H](C(=O)OCC(=O)Nc4ccc(CC(P(=O)(O)O)P(=O)(O)O)cc4)c4cc(O)cc(O)c4-c4cc3ccc4O)[C@H](O)c3cc(Cl)c(c(Cl)c3)Oc3cc2cc(c3O[C@H]2O[C@@H](CO)[C@@H](O)[C@H](O)[C@H]2O[C@@H]2C[C@@](C)(N)[C@@H](O)[C@@H](C)O2)Oc2ccc(cc2Cl)[C@H]1O | 32 µg/mL | 96.7% | 16 µg/mL | 16 µg/mL (≈ 8.86 µM) | 16 µg/mL |  |  |  |  |  |  |
| CC(C)C[C@H](C(=O)N[C@H]1C(=O)N[C@@H](CC(N)=O)C(=O)N[C@H]2C(=O)N[C@H]3C(=O)N[C@H](C(=O)N[C@H](C(=O)O)c4cc(O)cc(O)c4-c4cc3ccc4O)[C@H](O[C@H]3C[C@](C)(N)[C@@H](O)[C@H](C)O3)c3cc(Cl)c(c(Cl)c3)Oc3cc2cc(c3O[C@H]2O[C@@H](CO)[C@@H](O)[C@H](O)[C@H]2O[C@@H]2C[C@@](C)(NCc3ccc(-c4ccc(Cl)cc4)cc3)[C@@H](O)[C@@H](C)O2)Oc2ccc(cc2Cl)[C@H]1O)N(C)C(=O)OCOC(=O)CCC(P(=O)(O)O)P(=O)(O)O | 1 µg/mL | 96.9% | 0.5 µg/mL | 8 µg/mL (≈ 3.75 µM) | 4 µg/mL |  |  |  |  |  |  |
| CN[C@H](CC(C)C)C(=O)N[C@H]1C(=O)N[C@@H](CC(N)=O)C(=O)N[C@H]2C(=O)N[C@H]3C(=O)N[C@H](C(=O)N[C@H](C(=O)OCC(=O)NC(P(=O)(O)O)P(=O)(O)O)c4cc(O)cc(O)c4-c4cc3ccc4O)[C@H](O)c3cc(Cl)c(c(Cl)c3)Oc3cc2cc(c3O[C@H]2O[C@@H](CO)[C@@H](O)[C@H](O)[C@H]2O[C@@H]2C[C@@](C)(N)[C@@H](O)[C@@H](C)O2)Oc2ccc(cc2Cl)[C@H]1O | 32 µg/mL | 96.5% | 16 µg/mL | 16 µg/mL (≈ 9.33 µM) | 8 µg/mL |  |  |  |  |  |  |
